Laboratory results reported in ChEMBL document CHEMBL2034851, “Synthesis and antiviral evaluation of C5-substituted-(1,3-diyne)-2'-deoxyuridines” (Eur J Med Chem, 2012).

How the values were obtained:
Human alphaherpesvirus 3 [1] = assay: Antiviral activity against thymidine kinase-positive Varicella-zoster virus YS infected in HEL cells assessed as reduction in virus-induced cytopathicity; type: functional, organism-based; settings: Human alphaherpesvirus 3, YS
Method in brief: (§1)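 Confluent HEL cell monolayers in 96-well plates were inoculated with 100 CCID50 or 20 PFU of virus and left 1–2 h for adsorption. Residual virus was removed and cells were incubated with serial compound dilutions. Read-out was taken once cytopathicity was complete in untreated infected controls. EC50 is the concentration giving 50% reduction of virus-induced cytopathicity or plaque formation.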

Human alphaherpesvirus 3 [2] = assay: Antiviral activity against thymidine kinase-positive Varicella-zoster virus OKA infected in HEL cells assessed as reduction in virus-induced cytopathicity; type: functional, cell-based; settings: Human alphaherpesvirus 3, strain Oka vaccine
Method in brief: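 Confluent HEL cell monolayers in 96-well plates were inoculated with 100 CCID50 or 20 PFU of virus and left 1–2 h for adsorption. Residual virus was removed and cells were incubated with serial compound dilutions. Read-out was taken once cytopathicity was complete in untreated infected controls.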

Human alphaherpesvirus 3 [3] = assay: Antiviral activity against thymidine kinase-deficient Varicella-zoster virus 07/1 infected in HEL cells assessed as reduction in virus-induced cytopathicity; type: functional, organism-based; settings: Human alphaherpesvirus 3, 07/1, HEL; method in brief: as §1
Human betaherpesvirus 5 [4] = assay: Antiviral activity against Human cytomegalovirus AD169 infected in HEL cells assessed as reduction in virus-induced cytopathicity; type: functional, organism-based; settings: Human betaherpesvirus 5, AD169, HEL
Method in brief: (§2)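 Confluent HEL cell monolayers in microtiter plates were inoculated with 100 CCID50 of virus or 20 PFU. After 1–2 h adsorption, residual virus was removed. Cultures were then incubated with graded compound concentrations. Cytopathicity was read once it was complete in untreated infected controls. EC50 is the concentration giving 50% reduction of virus-induced cytopathicity or plaque formation.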

Human betaherpesvirus 5 [5] = assay: Antiviral activity against Human cytomegalovirus Davis infected in HEL cells assessed as reduction in virus-induced cytopathicity; type: functional, organism-based; settings: Human betaherpesvirus 5, Davis; method in brief: as §2
[6] = Cytotoxicity against human HEL cells assessed as change in cell morphology by microscopic analysis; type: cell-based
Method in brief: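 MCC is the compound concentration producing a microscopically visible change in cell morphology, scored on the cell cultures used for the antiviral tests.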

[7] = Cytostatic against human HEL cells assessed as reduction in cell growth after 3 days by coulter counter; type: cell-based
Method in brief: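 HEL cells were seeded at 5 × 10³ cells/well and grown for 24 h. Medium with varying compound concentrations was then added and plates were incubated 3 days at 37 °C. Cells were counted with a Coulter counter. CC50 is the concentration reducing cell proliferation by 50% versus untreated controls.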

[8] = Lipophilicity, log P of the compound; type: physicochemical; settings: octanol/water
Human alphaherpesvirus 1 [9] = assay: Antiviral activity against Herpes simplex virus 1 KOS infected in HEL cells assessed as reduction in viral plaque formation; type: functional, organism-based; settings: Human alphaherpesvirus 1, KOS; method in brief: as §2
Human alphaherpesvirus 2 = assay: Antiviral activity against Herpes simplex virus 2 G infected in HEL cells assessed as reduction in viral plaque formation; type: functional, organism-based; settings: Human alphaherpesvirus 2, strain G; method in brief: as §2
Human alphaherpesvirus 1 [10] = assay: Antiviral activity against thymidine kinase-deficient Herpes simplex virus 1 infected in HEL cells assessed as reduction in viral plaque formation; type: functional, organism-based; settings: Human alphaherpesvirus 1, HEL; method in brief: as §2
Vaccinia virus = assay: Antiviral activity against Vaccinia virus infected in HEL cells assessed as reduction in viral plaque formation; type: functional, organism-based; settings: Orthopoxvirus vaccinia; method in brief: as §1

Row | SMILES | EC50 (Human alphaherpesvirus 3 [1]) [µM] | EC50 (Human alphaherpesvirus 3 [2]) [µM] | EC50 (Human alphaherpesvirus 3 [3]) [µM] | EC50 (Human betaherpesvirus 5 [4]) [µM] | EC50 (Human betaherpesvirus 5 [5]) [µM] | MCC [6] [µM] | CC50 at 72 h [7] [µM] | logP [8] | EC50 (Human alphaherpesvirus 1 [9]) [µM] | EC50 (Human alphaherpesvirus 2) [µM] | EC50 (Human alphaherpesvirus 1 [10]) [µM] | EC50 (Vaccinia virus) [µM]
1 | O=c1[nH]c(=O)n([C@H]2C[C@H](O)[C@@H](CO)O2)cc1C#CC#Cc1ccccc1 | > 20 | > 20 | > 20 | > 20 | > 20 | 100 | 100 | 0.96 |  |  |  | 
2 | CCCc1ccc(C#CC#Cc2cn([C@H]3C[C@H](O)[C@@H](CO)O3)c(=O)[nH]c2=O)cc1 | 2.77 | 3.7 | 14 | > 20 | > 20 | 100 | 52 | 2.36 |  |  |  | 
3 | CCCCCCc1ccc(C#CC#Cc2cn([C@H]3C[C@H](O)[C@@H](CO)O3)c(=O)[nH]c2=O)cc1 | 6.44 | 8.8 | 9.5 | > 20 | > 20 | 100 | 35 | 3.7 |  |  |  | 
4 | COc1cc(C#CC#Cc2cn([C@H]3C[C@H](O)[C@@H](CO)O3)c(=O)[nH]c2=O)cc(OC)c1 | 38.1 | 39 | > 100 | > 100 | > 100 | > 100 | > 100 |  |  |  |  | 
5 | O=c1[nH]c(=O)n([C@H]2C[C@H](O)[C@@H](CO)O2)cc1C#CC#Cc1ccccn1 | 2.06 | 5.1 | 20 | 49 | > 4 | > 20 | 1.5 |  |  |  |  | 
6 | Nc1cccc(C#CC#Cc2cn([C@H]3C[C@H](O)[C@@H](CO)O3)c(=O)[nH]c2=O)c1 |  | > 100 | > 100 | > 100 | > 100 | > 100 | > 100 | 0.13 |  |  |  | 
7 | Nc1ccc(C#CC#Cc2cn([C@H]3C[C@H](O)[C@@H](CO)O3)c(=O)[nH]c2=O)cc1 |  | > 100 | > 100 | > 100 | > 100 | > 100 | > 100 | 0.13 |  |  |  | 
8 | O=c1[nH]c(=O)n([C@H]2C[C@H](O)[C@@H](CO)O2)cc1C#CC#Cc1ccc([N+](=O)[O-])cc1 |  | > 20 | > 20 | > 20 | > 20 | 100 | 89 | 0.9 |  |  |  | 
9 | O=c1[nH]c(=O)n([C@H]2C[C@H](O)[C@@H](CO)O2)cc1C#CC#Cc1ccc(OC(F)(F)F)cc1 | 1.08 | 0.9 | > 4 | > 20 | > 20 | 100 | 55 | 2.39 | 14.5 | 10 | 14.5 | 20
10 | Cc1cc(C#CC#Cc2cn([C@H]3C[C@H](O)[C@@H](CO)O3)c(=O)[nH]c2=O)ccc1F | 9.13 | 14 | > 20 | > 20 | > 20 | 100 | 45 |  |  |  |  | 
11 | CC(O)CC#CC#Cc1cn([C@H]2C[C@H](O)[C@@H](CO)O2)c(=O)[nH]c1=O (stereo partly drawn) | 12.7 | 20 | > 100 | > 100 | > 100 | > 100 | 9.5 |  |  |  |  | 
12 | O=c1[nH]c(=O)n([C@H]2C[C@H](O)[C@@H](CO)O2)cc1C#CC#CCO | 6.24 | 2.1 | > 100 | > 100 | > 100 | > 100 | > 100 | -1.45 |  |  |  | 
13 | O=c1[nH]c(=O)n([C@H]2C[C@H](O)[C@@H](CO)O2)cc1C#CC#CCC1CCCC1 | 33.7 | 42 | > 100 | > 100 | > 100 | > 100 | 89 | 1.43 |  |  |  | 
14 | O=c1[nH]c(=O)n([C@H]2C[C@H](O)[C@@H](CO)O2)cc1C#CC#CC1CC1 |  | > 100 | > 100 | > 100 | > 100 | > 100 | > 100 |  |  |  |  | 
15 | Nc1nc2c(ncn2COCCO)c(=O)[nH]1 [ACYCLOVIR] | 2.18 |  | 92 |  |  | > 300 | 470 |  |  |  |  | 
16 | O=c1[nH]c(=O)n([C@H]2C[C@H](O)[C@@H](CO)O2)cc1/C=C/Br [BRIVUDINE] | 0.0075 | 0.0087 | 74 |  |  | > 150 | > 100 |  |  |  |  | 
17 | Nc1ccn(C[C@@H](CO)OCP(=O)(O)O)c(=O)n1 [CIDOFOVIR] |  |  |  |  | 1.1 | > 350 | 64 |  |  |  |  | 
18 | Nc1nc2c(ncn2COC(CO)CO)c(=O)[nH]1 [GANCICLOVIR] |  |  |  | 7.5 | 7.1 | > 350 | 130 |  |  |  |  | 
